Results on 4 molecules are retold here after ChEMBL document CHEMBL1157068, “Crossbyanols A-D, toxic brominated polyphenyl ethers from the Hawai'ian bloom-forming Cyanobacterium Leptolyngbya crossbyana” (J Nat Prod, 2010).

Values after ≈ are worked out from the molar mass of the structure shown. Active and inactive are the calls of the source. The calls are words filed in the database; no cut-off is given here.

Data set [1] deals with Neuro2a. The data set can be described thus: Inhibition of voltage-gated sodium channel in mouse Neuro2a cells at 20 ug/ml after 24 hrs by MTT assay. It is filed as cell-based. For orientation: Tetrazolium dyes change colour on reduction, which living cells bring about.
Data set [2] deals with Staphylococcus aureus. Description: Antibacterial activity against methicillin-resistant Staphylococcus aureus after 24 hrs by optical density method. Format: functional. A digest of the protocol:
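MRSA grown on GYT medium for 24 h at 37 °C, then inoculated into GYT medium containing serial dilutions of compound and incubated 24 h at 37 °C. Growth read as optical density at 600 nm. MIC taken as the lowest concentration inhibiting bacterial growth.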

Data set [3] deals with Neuro2a. Description: Activation of voltage-gated sodium channel in mouse Neuro2a cells at 20 ug/ml after 16 hrs by MTT assay. It is filed as cell-based. A digest of the protocol: (§1)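 Neuro2a cells plated at 3.0×10^5 cells/mL in RPMI 1640 with 10% FBS and 1% pen/strep, 200 µL/well, recovered overnight (37 °C, 5% CO2). DMSO stocks (10 mg/mL) diluted in serum-free RPMI to a final 20 µg/mL. Bottom half of plate got 5 mM ouabain plus 150 µM veratridine in PBS/5 mM HCl; top half PBS/HCl only for general toxicity. Brevetoxin-2 positive control. MTT after ~16 h, read at 570/630 nm.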

Data set [4] deals with NCI-H460. Description: Cytotoxicity against human H460 cells after 48 hrs by MTT assay. Format: functional, cell-based. The method, boiled down:
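H-460 cells at 3.33×10^4 cells/mL in RPMI 1640 with FBS and 1% pen/strep, 180 µL/well, recovered overnight (37 °C, 5% CO2). DMSO stocks (10 mg/mL) diluted in serum-free RPMI to final 30 or 3 µg/mL; serum-free medium as negative control. ~48 h incubation, then MTT, absorbance read at 570 and 630 nm.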

Data set [5] concerns Artemia salina. The data set can be described thus: Toxicity in Artemia salina after 24 hrs. It is filed as organism-based. The method, boiled down:
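Artemia salina eggs hatched over 24 h; about 20 nauplii in ~0.5 mL seawater added per well holding sample in 50 µL EtOH plus 4.5 mL artificial seawater. Final concentrations 1, 5 and 25 ppm, controls and samples in triplicate. Live and dead counted after 24 h at 28 °C.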

Data set [6] can be described thus: Activation of voltage-gated sodium channel in mouse Neuro2a cells after 16 hrs by MTT assay. Format: cell-based. The following applies: N2a. A digest of the protocol:
as §1

For `O=S(=O)(O)Oc1ccc(Oc2c(Br)cc(Oc3ccc(O)c(Br)c3)cc2Oc2ccc(Br)cc2Br)c(Br)c1Oc1ccc(Br)cc1Br`, the inhibition entry in data set [1] is “inactive”. In addition, the result in data set [2], in data set [3] and in data set [4] was inactive.
In the case of `O=S(=O)(O)Oc1ccc(Oc2cc(Br)c(Oc3ccc(O)c(Oc4ccc(Br)cc4Br)c3Br)c(Oc3ccc(Br)cc3Br)c2)cc1Br`, the inhibition entry in data set [1] is “inactive”. The outcome in data set [2], in data set [3] and in data set [4] was inactive.
As to `Oc1ccc(Oc2cc(Br)c(Oc3ccc(O)c(Oc4ccc(Br)cc4Br)c3Br)c(Oc3ccc(Br)cc3Br)c2)cc1Br` [CROSSBYANOL A], in data set [1], the inhibition entry was “inactive”. In data set [5] (artemia salina, in vivo, 24 h), the Activity entry was “Non-toxic”. The IC50 in data set [6] worked out at 20 µg/mL (≈ 19.4 µM); in data set [4] (NCI-H460, 48 h), 30 µg/mL (≈ 29.1 µM). The result in data set [2] was inactive.
As usually defined, the MIC is the least concentration at which growth counts as inhibited. A low value points to inhibition by little substance. With `O=S(=O)(O)Oc1ccc(Oc2cc(Br)c(Oc3ccc(OS(=O)(=O)O)c(Oc4ccc(Br)cc4Br)c3Br)c(Oc3ccc(Br)cc3Br)c2)cc1Br` [CROSSBYANOL B], the inhibition result in data set [1] is “inactive”. This molecule also displayed an IC50 in data set [5] of 2.8 ppm. The molecule further gave an MIC in data set [2] of 2 µg/mL (≈ 1.68 µM). For the same molecule, the outcome in data set [3] and in data set [4] was inactive.
